Screening data as filed in PubChem BioAssay.
In the library only some 1.5% were active in any assay of this set; here they are far more common.
iPSC survival up: enhancers of human iPSC single-cell survival; survival enhancement, % at 20 µM; hit rate 0.044% among 360,000; hiPSC single-cell survival, ATPlite luminescence; 100% = ROCK inhibitor wells, 0% = DMSO; AID 602274; in the data active means survival enhancement above about 18%;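 further: cells exposed to compounds for 16 hours before the ATP read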
CCR6 antag: CCR6 (human) receptor antagonism. P51684. hit rate 0.49% among 340,000. inhibition, % at 20 µM. CHO-K1 CCR6 PathHunter beta-arrestin, luminescence, CCL20-stimulated;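 active means compounds whose inhibition of the agonist-driven luminescence signal at 20 µM reaches about 50%, limit read from the data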;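 further: cells stimulated with CCL20 at 14 nM final; plate controls were DMSO with CCL20 for no effect and DMSO without agonist for full effect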
APJ antag: APJ receptor antagonism; AID 2521; CHO-K1 APJ beta-arrestin complementation, luminescence; hit rate 0.32% among 330,000; inhibition, % at 20 µM; P35414;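 active means inhibition above about 40% at 20 µM, limit read from the data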;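 further: cells challenged with 10 nM apelin-13 agonist together with compound; plate controls were apelin-13 plus DMSO wells for no effect and DMSO wells lacking apelin-13 for full effect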
CXCR6 inh: CXCR6 (human) receptor inhibition; AID 602244; inhibition, % at 20 µM; CHO-K1 PathHunter CXCR6 beta-arrestin, luminescence; hit rate 0.36% among 360,000; in the data active means inhibition above about 34%, passing the limit was not always enough;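 further: antagonist mode with CXCL16 agonist at 10 nM final; 0% = 10 nM CXCL16 with DMSO and 100% = unstimulated wells without agonist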
Target sequence (O00574 whole entry, looked up): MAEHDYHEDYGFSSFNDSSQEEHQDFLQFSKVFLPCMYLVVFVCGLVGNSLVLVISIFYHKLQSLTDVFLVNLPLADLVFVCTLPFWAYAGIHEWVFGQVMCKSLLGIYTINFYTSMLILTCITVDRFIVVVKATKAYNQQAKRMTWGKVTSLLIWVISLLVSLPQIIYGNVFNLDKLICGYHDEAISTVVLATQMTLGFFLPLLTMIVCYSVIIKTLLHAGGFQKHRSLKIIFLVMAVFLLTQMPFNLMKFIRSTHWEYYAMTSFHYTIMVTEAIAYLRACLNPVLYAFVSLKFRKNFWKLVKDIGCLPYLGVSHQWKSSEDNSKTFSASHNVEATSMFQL
APJ ag: APJ receptor agonism; P35414; CHO-K1 APJ PathHunter beta-arrestin, luminescence; 0% DMSO wells, 100% apelin; activation, % at 20 µM; hit rate 0.11% among 330,000;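 active means activation more than six SD over the plate average, tested at 20 µM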;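 further: 0% = DMSO alone and 100% = apelin-13 at 10 nM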
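Material: engineered CHO-K1 APJ arrestin reporter cells; amount: 1000 CHO-K1 reporter cells seeded per well; incubation: compound stimulation 90 min at 25 °C, detection 60 min; signal: luminescent beta-gal fragment complementation, chemiluminescent substrate; read-out basis: APJ agonist activity; controls: DMSO-only wells as negative, 10 nM Apelin-13 as positive control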
EBI2 block: EBI2 (human) antagonism; EBI2 beta-arrestin recruitment, luminescence, 7a,25-OHC stimulated; inhibition, % at 5 µM; hit rate 0.81% among 360,000; AID 651636; in the data active means inhibition above about 38%;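 further: enzyme fragment complementation signal reports receptor beta-arrestin coupling in cells; 0% = agonist plus DMSO wells and 100% = wells without agonist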
An asterisk follows results filed as active; . = no result shown.

SMILES | iPSC survival up | CCR6 antag | APJ antag | CXCR6 inh | APJ ag | EBI2 block
O=C(/C=C/c1ccccc1)c1cc(Br)ccc(=O)c1O | -3 | 59* | 24 | 19 | -4 | -3
CCNC(=O)c1ccc(C2SCC(=O)N2CCc2ccccc2)cc1 (stereo not drawn) | 0 | 2 | -5 | -4 | -3 | 4
CCCCn1c(N)c(N(CCOC)C(=O)CC(NC(=O)c2ccccc2)c2ccccc2)c(=O)[nH]c1=O (stereo not drawn) | 0 | 3 | -2 | 8 | 5 | -2
CCN1C/C(=C/c2cccc([N+](=O)[O-])c2)C(=O)/C(=C/c2cccc([N+](=O)[O-])c2)C1 | 38* | 62* | . | 22 | . | 27
COc1ccc(CCN2C(=O)C=CC2=O)cc1OC | -2 | 109* | . | 93* | . | 8
CN(C)c1ccc(/C=C/C=C2/SC(=S)N(c3ccccc3)C2=O)cc1 | 0 | 45 | 39 | 52* | -6 | 9
CN(C)C(=O)CSc1cccc2cccnc12 | 4 | 66* | 35 | 55* | -7 | 19
Cc1ccccc1N1C(=O)CC(Sc2nnc(-c3ccccc3)o2)C1=O (stereo not drawn) | -3 | . | 6 | 52* | -2 | 1
CCCc1nc(SCC(=O)NNC(=O)C2CCCCC2)c2ccccc2n1 | -3 | -10 | 7 | -2 | -2 | -6
COc1ccc2[nH]c3c4c(ccc3c2c1)C(=O)C=CC4=O | 6 | 61* | 21 | 30 | 3 | 35
CN(Cc1cccnc1)C(=O)c1ccc(Cl)c(NS(=O)(=O)c2ccc(F)cc2)c1 | 0 | 2 | -2 | 6 | 6 | 4
O=C(COC(=O)c1ccco1)Nc1cc(S(=O)(=O)N2CCCCC2)ccc1Cl | 0 | 9 | -1 | 8 | -3 | 11
Oc1ccc(/C=N/Nc2cc(N3CCOCC3)nc(N3CCOCC3)n2)cc1 | -4 | -6 | 1 | 1 | 0 | 3
CCc1ccc(S(=O)(=O)/N=C2/C=C(Sc3ncn[nH]3)C(=O)c3ccccc32)cc1 | -4 | . | . | 54* | . | 3
O=C(Oc1ccccc1C(=S)N1CCOCC1)c1cccc([N+](=O)[O-])c1 | -1 | 11 | 7 | -4 | 0 | 0
O=C(C(O)c1ccc(Br)cc1)N1CCC(Nc2ccc3[nH]ncc3c2)CC1 (stereo not drawn) | 111* | . | . | -11 | . | -7
CCOC(=O)N1CCN(S(=O)(=O)N2CCCC(C(=O)NCc3cc(Br)ccc3OC)C2)CC1 (stereo not drawn) | -4 | . | . | -6 | . | 8
CCOC(=O)N1CCC(n2c(=S)[nH]c3cc(OCC)c(OCC)cc3c2=O)CC1 | 8 | 7 | 12 | -4 | -2 | 60*
Cc1ccc(NC2=C/C(=N\S(=O)(=O)c3cccs3)c3ccccc3C2=O)c(C)c1 | -5 | 59* | 24 | 33 | -6 | 26
COc1ccc(/C=C2\SC(=N)N(c3nccs3)C2=O)cc1OC | -2 | 59* | 20 | 39 | -4 | 10
CCOc1ccccc1NC(=O)c1ccc(C(=O)Nc2ccccc2OCC)nc1 | 0 | -13 | -3 | -8 | 0 | -21
Cc1cc(C)n(CC(=O)Nc2ccc(N3CCOCC3)c(Cl)c2)c(=O)c1C#N | 0 | 2 | 15 | 2 | 1 | -7
CC1=NNC(=O)/C1=C\c1cn(-c2ccccc2)nc1-c1ccc(Cl)cc1 | 12 | -11 | -27 | -4 | 38* | 91*
COCCN(C(=O)c1csnn1)C(C(=O)NC1CCCC1)c1ccc(C)cc1 (stereo not drawn) | 0 | 9 | 16 | 5 | -2 | 6
O=C(/C=C/c1ccccc1)Nc1ccc(N2CCCCC2)cc1 | -2 | 24 | -10 | 0 | . | 25
SMILES | iPSC survival up | CCR6 antag | APJ antag | CXCR6 inh | APJ ag | EBI2 block
O=[N+]([O-])c1ccc(N/N=C/c2ccc(O)c(O)c2O)c(S(=O)(=O)N2CCOCC2)c1 | -1 | 51* | 15 | 7 | -5 | 12
O=C1/C(=C/c2ccc(O)cc2)SC(=S)N1CC1CCCO1 (stereo not drawn) | 3 | 44 | 49* | 37 | -9 | 10
Cc1[nH]c2ccccc2c1/C=N/NC(=O)c1cccc([N+](=O)[O-])c1 | 0 | 5 | 9 | -7 | 3 | -9
CCCCCn1c(N)c(C#N)c2nc3ccccc3nc21 | 0 | 13 | 8 | 9 | -3 | -7
CC(=O)OCCNc1cc(SCc2ccco2)c2nonc2c1[N+](=O)[O-] | 0 | 75* | . | 50* | . | -28
Cc1ccc(Cl)cc1NC1=C/C(=N\S(=O)(=O)c2cccs2)c2ccccc2C1=O | 5 | 59* | 39 | 31 | -1 | 6
CCCCNc1c(-c2ccc(-c3ccc(OC)cc3)c(OC)c2)nc2ccccn12 | -3 | -18 | 4 | 0 | 6 | 54*
Cc1c(Cl)cccc1NC(=O)CN1CCC(C(O)(c2ccccc2)c2ccccc2)CC1 | -2 | -26 | -15 | 6 | -5 | 38*
CC(=O)NC12CC3CC(C1)CC(C(=O)Oc1ccc(N(C)S(=O)(=O)c4cc(C)ccc4C)cc1)(C3)C2 | 1 | 5 | 2 | -2 | -1 | 23
O=C(COc1ccc2ccccc2c1)N1CCNCC1 | -1 | 2 | -21 | -8 | -2 | 10
CCOc1ccc(NS(=O)(=O)c2ccc(C(=O)N(C)Cc3cccc(OC)c3OC)cc2)cc1 | 0 | 11 | -12 | 0 | -2 | 0
COC(=O)c1[nH]c2ccccc2c1NC(=O)CCN1CCSCC1 | 26* | 9 | -2 | -4 | -2 | -1
Cc1ccc(C(OCC(O)CNCc2ccc(F)cc2)c2ccccc2)cc1 (stereo not drawn) | 0 | 8 | 13 | -4 | -2 | 0
N=C1C=CC(=C(c2ccc(N)cc2)c2ccc(N)cc2)C=C1 | -1 | 51* | . | 39 | . | 15
CC(C)(C)c1cccc(Cn2nnc3ccccc32)c1O | 5 | 13 | 10 | -3 | 14 | -20
O=C1CCC(C(=O)Nc2ccc([N+](=O)[O-])cc2)N1 (stereo not drawn) | 0 | -3 | -6 | 8 | 0 | 2
CCC(=O)NCCc1c[nH]c2ccccc12 | -2 | 17 | 6 | -8 | -1 | -6
Cc1ccc(C2C3CN(C(C)C)CC=C3C(C#N)=C(N)C2(C#N)C#N)cc1 (stereo not drawn) | -3 | 60* | 36 | 53* | -11 | 22
O=C(Cc1cccc(NC(=O)C2CCCN(C(=O)C3CCC3)C2)c1)Nc1cccc(C(=O)N2CCOCC2)c1 (stereo not drawn) | 2 | -1 | . | -8 | . | -4
CC(C)(C)SCCNC(=O)COc1ccc(Cl)cc1 | 0 | 5 | 2 | 5 | 1 | 33
